Measurements from PMC6120730 (ACS Omega, 2018).
≈ marks a conversion by molar mass, not a printed value. Read-outs that look alike come from different tables or passages of the source.

Legend:
[1] = previously reported; cited from earlier work
[2] = human liver microsomes; previously reported; cited from earlier work
[3] = mouse liver microsomes, previously reported, cited from earlier work; for predicted Eh (M): predicted hepatic extraction ratio
[4] = mouse, oral, 10 mg/kg, plasma concentrations; cited from earlier work
[5] = pH 7.4; previously reported; cited from earlier work
[6] = In vitro metabolism in human liver microsomes; assay type: in vitro ADME; conditions: for microsomal CLint: human, liver microsomes; for predicted Eh (H): predicted hepatic extraction ratio, human liver microsomes
Summary of the method: (§1)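 Liver microsomes at 0.4 or 0.5 mg/mL protein were incubated at 37 °C with 0.5 or 1 μM test compound. Remaining compound in the supernatant was quantified by LC–MS at time points over 0–60 min. In vitro CLint and predicted hepatic extraction ratio were calculated from the depletion data.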

[7] = In vitro metabolism in mouse liver microsomes; assay type: in vitro ADME; conditions: for predicted Eh (M): predicted hepatic extraction ratio, mouse liver microsomes
Summary of the method: as §1

[8] = tested on: P. falciparum 3D7 parasites; experiment: P. falciparum 3D7 growth assay; assay type: cell-based; conditions: Pf3D7 EC50 relative to 1
[9] = Kinetic aqueous solubility by nephelometry, pH 6.5; assay type: physicochemical; conditions: phosphate buffer, pH 6.5, aqueous buffer, kinetic from dmso stock
Summary of the method: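 Test compound in DMSO was spiked into pH 6.5 phosphate buffer (final DMSO 1 v/v %) and incubated 30 min at room temperature. A solubility range was assigned by nephelometry.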

[10] = Mouse pharmacokinetics after oral administration; assay type: in vivo
Summary of the method: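 Both arms used a single oral gavage dose. Plasma arm: male Swiss outbred mice, 20 mg/kg as a suspension in 0.5% CMC, 0.5% benzyl alcohol and 0.4% Tween 80. Plasma was sampled over 24 h and measured by LC–MS. Blood arm: 10 mg/kg in 0.1% methylcellulose. Serial blood was taken 0.5–24 h, lysed with water and analysed by LC–MS/MS. Parameters came from noncompartmental analysis.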

[11] = tested on: P. falciparum Pf3D7^0087/N9; experiment: SCID mouse model of P. falciparum infection; assay type: in vivo
Summary of the method: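 NOD-scid IL2Rγnull mice (23–36 g) engrafted with human erythrocytes were infected iv with 20 × 10^6 Pf3D7^0087/N9 parasites. Test compound in 1% methylcellulose was given by oral gavage once daily for 4 days from day 3 (10–60 mg/kg), with actual doses verified by measuring the formulations. Parasitemia was measured by FACS and blood drug by LC–MS–MS. ED90 was set on day 7.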

[12] = male, Swiss outbred, plasma, 20 mg/kg

SMILES | microsomal CLint [6] [µL/min/mg] | microsomal CLint ([7]; mouse, liver microsomes) [µL/min/mg] | solubility kinetic at 30 min [9] [µg/mL] | predicted Eh (H) [6] | predicted Eh (M) [7] | also measured
Cc1cc(Nc2ccc(S(F)(F)(F)(F)F)cc2)n2nc(C(C)(F)F)nc2n1 [Compound 1] | – | – | – | – | – | kinetic solubility pH 6.5 [1]: 12.5–25 μg/mL; CLint (H) [2]: 4.3 μL/min/mg protein; CLint (M) [3]: 2.8 μL/min/mg protein; predicted Eh (M) [3]: <0.2/<0.2; AUCinf [4]: 23 µM·h
Cc1cc(Nc2ccc(C(F)(F)F)nc2)n2nc(C(C)(F)F)nc2n1 [Compound 2] | – | – | – | – | – | log DpH7.4 [5]: 2.5; kinetic solubility pH 6.5 [1]: >100 μg/mL; CLint (H) [2]: 2.2 μL/min/mg protein; CLint (M) [3]: < 7 μL/min/mg protein; predicted Eh (M) [3]: < 0.01
Cc1nc(Nc2ccc(C)c(Cl)c2)c2c(C)noc2n1 [Compound 3] | 6.2 | 28 | – | – | – | CLint (M) ([7]; mouse, liver microsomes): rapidly metabolized
Cc1nc(NC2CCc3ccc(Cl)cc3C2)c2c(C)noc2n1 (centres unmarked) [Compound 9, N-(7-Chloro-1,2,3,4-tetrahydronaphthalen-2-yl)-3,6-dimethylisoxazolo[5,4-d]pyrimidin-4-amine] | 36 | 183 | 1.6 to 3.1 (≈ 4.87 to 9.43 µM) | 0.59 | 0.89 | fold less potent than 1 on P. falciparum parasites [8]: 2–4 fold
Cc1nc(NC2CCc3cc(Cl)ccc3C2)c2c(C)noc2n1 (centres unmarked) [Compound 10, N-(6-Chloro-1,2,3,4-tetrahydronaphthalen-2-yl)-3,6-dimethylisoxazolo[5,4-d]pyrimidin-4-amine] | 23 | 179 | 1.6 to 3.1 (≈ 4.87 to 9.43 µM) | 0.47 | 0.89 | –
Cc1nc(NC2CCc3ccc(Br)cc3C2)c2c(C)noc2n1 (centres unmarked) [Compound 11, N-(7-Bromo-1,2,3,4-tetrahydronaphthalen-2-yl)-3,6-dimethylisoxazolo[5,4-d]pyrimidin-4-amine] | 32 | 233 | < 1.6 | 0.56 | 0.91 | fold less potent than 1 on P. falciparum parasites [8]: 2–4 fold
Cc1nc(NC2CCc3cc(Br)ccc3C2)c2c(C)noc2n1 (centres unmarked) [Compound 12, N-(6-Bromo-1,2,3,4-tetrahydronaphthalen-2-yl)-3,6-dimethylisoxazolo[5,4-d]pyrimidin-4-amine] | 19 | 138 | < 1.6 | 0.42 | 0.86 | –
Cc1nc(NC2Cc3cc(F)c(F)cc3C2)c2c(C)noc2n1 [Compound 13, N-(5,6-Difluoro-2,3-dihydro-1H-inden-2-yl)-3,6-dimethylisoxazolo[5,4-d]pyrimidin-4-amine] | 17 | 143 | 3.1 to 6.3 (≈ 9.8 to 19.9 µM) | 0.39 | 0.86 | AUC(0-inf) [10, 12]: 4.2 µM·h; Cmax [10, 12]: 2100 nM; Tmax [10, 12]: 60 min
Cc1nc(Nc2ccc(S(F)(F)(F)(F)F)cc2)c2c(C)noc2n1 [Compound 14, 3,6-Dimethyl-N-(4-(pentafluoro-l6-sulfanyl)phenyl)isoxazolo[5,4-d]pyrimidin-4-amine] | 20 | 38 | 6.3 to 12.5 (≈ 17.2 to 34.1 µM) | 0.44 | 0.63 | fold less potent than 1 on P. falciparum parasites [8]: 2–4 fold; AUC(0-inf) ([10]; whole blood, 10 mg/kg): 3.8 µM·h; Cmax ([10]; whole blood, 10 mg/kg): 1300 nM; Tmax ([10]; whole blood, 10 mg/kg): 45 min; ED90 (90% reduction in parasitemia) ([11]; SCID mice, oral QD for 4 days, data collected 24 h after the last dose): ~63 mg/kg; ED90 fold higher than that for 1 ([11]; same SCID model, once daily (QD) dosing, comparison with 1 from ref 26): ≥ 8 fold
Cc1nc(Nc2ccc(C(F)(F)F)cc2)c2c(C)noc2n1 [Compound 15, 3,6-Dimethyl-N-(4-(trifluoromethyl)phenyl)isoxazolo[5,4-d]pyrimidin-4-amine] | 24 | 28 | 6.3 to 12.5 (≈ 20.4 to 40.5 µM) | 0.48 | 0.55 | –
Cc1nc(Nc2ccc(C(F)(F)F)nc2)c2c(C)noc2n1 [Compound 16, 3,6-Dimethyl-N-(6-(trifluoromethyl)pyridin-3-yl)isoxazolo[5,4-d]pyrimidin-4-amine] | 8 | 13 | 25 to 50 (≈ 80.8 to 162 µM) | 0.25 | 0.36 | –
Cc1nc(NC2Cc3cc(F)c(F)cc3C2)c2c(C(F)(F)F)noc2n1 [Compound 30, N-(5,6-Difluoro-2,3-dihydro-1H-inden-2-yl)-6-methyl-3-(Trifluoromethyl)isoxazolo[5,4-d]pyrimidin-4-amine] | 26 | 328 | 1.6 to 3.1 (≈ 4.32 to 8.37 µM) | 0.5 | 0.93 | –
Cc1nc(Nc2ccc(C(F)(F)F)cc2)c2c(C(F)(F)F)noc2n1 [Compound 31, 6-Methyl-3-(trifluoromethyl)-N-(4-(trifluoromethyl)phenyl)isoxazolo[5,4-d]pyrimidin-4-amine] | 13 | 76 | 1.6 to 3.1 (≈ 4.42 to 8.56 µM) | 0.33 | 0.77 | –
Cc1nc(Nc2ccc(S(F)(F)(F)(F)F)cc2)c2c(C(F)(F)F)noc2n1 [Compound 32, 6-Methyl-N-(4-(pentafluoro-l6-sulfanyl)phenyl)-3-(trifluoromethyl)isoxazolo[5,4-d]pyrimidin-4-amine] | 13 | 73 | < 1.6 | 0.34 | 0.76 | –
Cc1noc2nc(C(F)(F)F)nc(Nc3ccc(C(F)(F)F)cc3)c12 [Compound 35, 3-Methyl-6-(trifluoromethyl)-N-(4-(trifluoromethyl)phenyl)isoxazolo[5,4-d]pyrimidin-4-amine] | 18 | 36 | 1.6 to 3.1 (≈ 4.42 to 8.56 µM) | 0.41 | 0.61 | –
Cc1noc2nc(C(F)(F)F)nc(Nc3ccc(S(F)(F)(F)(F)F)cc3)c12 [Compound 36, 3-Methyl-N-(4-(pentafluoro-l6-sulfanyl)phenyl)-6-(trifluoromethyl)isoxazolo[5,4-d]pyrimidin-4-amine] | 10 | 26 | 1.6 to 3.1 (≈ 3.81 to 7.38 µM) | 0.28 | 0.53 | –
